Measured values taken from ChEMBL document CHEMBL1125477, “Highly potent and selective heptapeptide antagonists of the neurokinin NK-2 receptor” (J Med Chem, 1992).

Columns and labels:
[1] = target: Substance-P receptor (Cavia porcellus) (UniProt P30547); test: Compound was evaluated for antagonism of contractile response of guinea pig ileum longitudinal smooth muscle (GPI) at tachykinin receptor 1; assay type: functional, tissue-based
In short: (§1)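 Isolated longitudinal smooth muscle of ileum from male Dunkin-Hartley guinea-pigs (300–600 g), killed by concussion and exsanguination. Contraction to SP methyl ester (NK-1 agonist). At least two control agonist curves, then one antagonist concentration per preparation. Concentration-ratio read graphically at half-maximal response. pK_B = log(CR−1) − log[antagonist]. Mean ± SE over four to eight tissues.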

[2] = target: T1, Substance-K receptor (Rattus norvegicus) (UniProt P16610); test: Compound was evaluated for antagonism of contractile response of rat colon muscularis mucosae (RC) at tachykinin receptor 2; assay type: functional, tissue-based; details: Muscularis mucosa
T1 sequence (whole entry): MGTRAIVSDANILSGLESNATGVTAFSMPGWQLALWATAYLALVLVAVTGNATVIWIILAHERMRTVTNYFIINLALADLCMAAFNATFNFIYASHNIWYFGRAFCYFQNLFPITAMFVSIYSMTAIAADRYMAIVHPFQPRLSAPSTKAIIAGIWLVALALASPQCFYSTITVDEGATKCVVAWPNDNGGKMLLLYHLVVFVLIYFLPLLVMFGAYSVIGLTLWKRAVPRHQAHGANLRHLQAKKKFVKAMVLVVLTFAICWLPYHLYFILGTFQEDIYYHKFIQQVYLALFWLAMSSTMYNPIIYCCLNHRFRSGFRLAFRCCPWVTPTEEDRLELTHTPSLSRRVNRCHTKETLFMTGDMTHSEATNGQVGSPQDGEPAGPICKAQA
In short: (§2)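 Colon muscularis mucosae from male AHA rats (250–500 g), killed by concussion and exsanguination. Contraction to neurokinin A (NK-2). At least two control agonist curves, then a single antagonist concentration per tissue. Equiactive agonist concentration-ratio taken at half-maximal response. pK_B = log(CR−1) − log[antagonist]. Mean ± SE over four to eight preparations.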

[3] = target: T2, Neuromedin-K receptor (Rattus norvegicus) (UniProt P16177); test: Compound was evaluated for antagonism of contractile response of rat portal vein at tachykinin receptor 3; assay type: functional
T2 sequence (whole entry): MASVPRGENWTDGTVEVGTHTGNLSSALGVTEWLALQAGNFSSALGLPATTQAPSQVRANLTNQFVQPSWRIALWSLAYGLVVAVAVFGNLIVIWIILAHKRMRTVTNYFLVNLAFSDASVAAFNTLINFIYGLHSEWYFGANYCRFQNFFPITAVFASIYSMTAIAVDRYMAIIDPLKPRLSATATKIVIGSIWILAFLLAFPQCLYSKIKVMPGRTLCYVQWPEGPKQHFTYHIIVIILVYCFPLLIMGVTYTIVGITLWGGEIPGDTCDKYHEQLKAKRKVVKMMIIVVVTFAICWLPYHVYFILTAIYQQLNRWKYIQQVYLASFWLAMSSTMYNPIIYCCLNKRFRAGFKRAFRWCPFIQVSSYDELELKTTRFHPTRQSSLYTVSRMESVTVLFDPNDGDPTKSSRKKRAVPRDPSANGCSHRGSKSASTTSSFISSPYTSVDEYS
In short: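 Everted portal vein from male AHA rats (250–500 g). Contraction to senktide (NK-3). Agonist curves were repeated at least twice before exposure to one antagonist concentration per preparation. Concentration-ratio estimated graphically at the half-maximal level. pK_B = log(CR−1) − log(molar antagonist). Mean ± SE of four to eight tissues.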

[4] = target: Substance-P receptor (Cavia porcellus) (UniProt P30547); test: Compound was evaluated for antagonism of contractile response of guinea pig ileum longitudinal smooth muscle (GPI) at Tachykinin receptor 1; assay type: functional, tissue-based; in short: as §1
[5] = target: T1, Substance-K receptor (Rattus norvegicus); test: Compound was evaluated for antagonism of contractile response of rat colon muscularis mucosae (RC) at Tachykinin receptor 2; assay type: functional, tissue-based; details: Muscularis mucosa; in short: as §2

Substance-P receptor (Cavia porcellus), sequence (P30547 whole entry): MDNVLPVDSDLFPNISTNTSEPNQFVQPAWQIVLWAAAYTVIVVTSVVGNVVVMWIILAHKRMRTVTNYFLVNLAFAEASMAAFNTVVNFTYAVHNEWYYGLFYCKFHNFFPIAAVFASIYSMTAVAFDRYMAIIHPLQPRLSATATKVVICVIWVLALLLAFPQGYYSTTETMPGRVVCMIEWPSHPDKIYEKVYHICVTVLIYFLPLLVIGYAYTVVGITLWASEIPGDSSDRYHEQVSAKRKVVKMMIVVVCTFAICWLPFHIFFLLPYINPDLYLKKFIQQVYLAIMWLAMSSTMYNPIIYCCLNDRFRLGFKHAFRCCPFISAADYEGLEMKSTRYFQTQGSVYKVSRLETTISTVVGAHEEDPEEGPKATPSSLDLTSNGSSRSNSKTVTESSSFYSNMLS

SMILES	pKB [1]	pKB [2]	pKB [3]	pKB [4]	pKB [5]
CCCC[C@H](NC(=O)[C@H](CC(C)C)NC(=O)[C@@H](Cc1c[nH]c2ccccc12)NC(=O)[C@H](Cc1ccccc1)NC(=O)[C@@H](Cc1c[nH]c2ccccc12)NC(=O)[C@H](CCC(N)=O)NC(=O)[C@H](CCCN=C(N)N)NC(=O)OC(C)(C)C)C(N)=O	7.1	6.5	–	–	–
CCCC[C@H](NC(=O)[C@@H]1CCCN1C(=O)CNC(=O)[C@H](Cc1ccccc1)NC(=O)[C@@H](Cc1c[nH]c2ccccc12)NC(=O)[C@H](C)NC(=O)[C@@H](N)CCCN=C(N)N)C(N)=O	4.8	< 4.6	< 4.6	–	–
CCCC[C@H](NC(=O)[C@H](CC(C)C)NC(=O)[C@@H](Cc1c[nH]c2ccccc12)NC(=O)[C@H](Cc1ccccc1)NC(=O)[C@@H](Cc1c[nH]c2ccccc12)NC(=O)[C@H](C)NC(=O)[C@@H](N)CCCN=C(N)N)C(N)=O	6	6.2	< 4.6	–	–
CSCC[C@@H](NC(=O)[C@H](CC(C)C)NC(=O)[C@H]1CCCN1C(=O)[C@H](Cc1ccccc1)NC(=O)[C@@H](Cc1c[nH]c2ccccc12)NC(=O)[C@H](C)NC(=O)[C@@H](N)CCCN=C(N)N)C(N)=O	< 4.6	5.7	4.9	–	–
C[C@H](NC(=O)[C@H](CCCN=C(N)N)NC(=O)OC(C)(C)C)C(=O)N[C@H](Cc1c[nH]c2ccccc12)C(=O)N[C@@H](Cc1ccccc1)C(=O)N1CCC[C@@H]1C(=O)N1CCC[C@H]1C(=O)NCC(N)=O	5.3	7	–	–	–
CCCC[C@H](NC(=O)[C@H](CC(C)C)NC(=O)[C@@H](Cc1c[nH]c2ccccc12)NC(=O)[C@H](Cc1ccccc1)NC(=O)[C@@H](Cc1c[nH]c2ccccc12)NC(=O)[C@H](CCC(N)=O)NC(=O)[C@@H](N)CCCN=C(N)N)C(N)=O	6.4	5.7	–	–	–
CCCC[C@H](NC(=O)[C@@H]1CCCN1C(=O)[C@H]1CCCN1C(=O)[C@H](Cc1ccccc1)NC(=O)[C@@H](Cc1c[nH]c2ccccc12)NC(=O)[C@H](C)NC(=O)[C@@H](N)CCCN=C(N)N)C(N)=O	4.7	5.9	< 4.6	–	–
CCCC[C@H](NC(=O)[C@H](CC(C)C)NC(=O)[C@@H](Cc1c[nH]c2ccccc12)NC(=O)[C@H](Cc1ccccc1)NC(=O)[C@@H](Cc1c[nH]c2ccccc12)NC(=O)[C@H](C)NC(=O)[C@H](CCCN=C(N)N)NC(=O)OC(C)(C)C)C(N)=O	6.9	6.5	–	–	–
CCCC[C@H](NC(=O)[C@@H]1CCCN1C(=O)[C@H]1CCCN1C(=O)[C@H](Cc1ccccc1)NC(=O)[C@H](Cc1ccccc1)NC(=O)[C@H](C)NC(=O)[C@@H](N)CCCN=C(N)N)C(N)=O	< 4.6	< 4.6	< 4.6	–	–
CCCC[C@H](NC(=O)[C@@H]1CCCN1C(=O)[C@H]1CCCN1C(=O)[C@H](Cc1ccccc1)NC(=O)[C@H]1CCCN1C(=O)[C@H](C)NC(=O)[C@H](CCCN=C(N)N)NC(=O)OC(C)(C)C)C(N)=O	4.5	5.2	–	–	–
CCCC[C@H](NC(=O)[C@@H]1CCCN1C(=O)[C@H]1N(C(=O)[C@H](Cc2ccccc2)NC(=O)[C@@H](Cc2c[nH]c3ccccc23)NC(=O)[C@H](C)NC(=O)[C@@H](N)CCCN=C(N)N)CSC1(C)C)C(N)=O	–	–	–	4.7	5.9
CCCC[C@H](NC(=O)[C@@H]1CCCN1C(=O)[C@H]1CCCN1C(=O)[C@H](Cc1ccccc1)NC(=O)[C@@H](Cc1c[nH]c2ccccc12)NC(=O)[C@H](C)NC(=O)[C@H](CCC/N=C(\N)N[N+](=O)[O-])NC(=O)OC(C)(C)C)C(N)=O	5.5	8.2	5.2	–	–
CCCC[C@H](NC(=O)[C@@H]1CCCN1C(=O)[C@H]1CCCN1C(=O)[C@H](Cc1ccccc1)NC(=O)[C@@H](C)NC(=O)[C@H](C)NC(=O)[C@H](CCCN=C(N)N)NC(=O)OC(C)(C)C)C(N)=O	4.8	5.6	–	–	–
CCCC[C@H](NC(=O)[C@@H]1CCCN1C(=O)[C@H]1CCCN1C(=O)[C@H](Cc1ccccc1)NC(=O)[C@@H](Cc1c[nH]c2ccccc12)NC(=O)[C@H](C)NC(=O)[C@H](CCCN=C(N)N)NC(=O)OCc1ccccc1)C(N)=O	6.7	7.5	–	–	–
CCCC[C@H](NC(=O)[C@@H]1CCCN1C(=O)[C@H]1CCCN1C(=O)[C@H](Cc1ccccc1)NC(=O)[C@@H](Cc1c[nH]c2ccccc12)NC(=O)[C@H](C)NC(=O)[C@H](CCCN=C(N)N)NC(C)=O)C(N)=O	4.6	5.6	–	–	–
CCCC[C@H](NC(=O)[C@@H]1CCCN1C(=O)[C@H]1CCCN1C(=O)[C@H](Cc1ccccc1)NC(=O)[C@@H](Cc1ccccc1)NC(=O)[C@H](C)NC(=O)[C@H](CCCN=C(N)N)NC(=O)OC(C)(C)C)C(N)=O	–	6.4	–	–	–
CCCC[C@H](NC(=O)C1CCCN1C(=O)[C@H]1CCCN1C(=O)[C@H](Cc1ccccc1)NC(=O)[C@@H](Cc1c[nH]c2ccccc12)NC(=O)CCCCNC(=O)OC(C)(C)C)C(N)=O (stereo partly specified)	–	–	–	–	7.6
CCCC[C@H](NC(=O)[C@@H]1CCCN1C(=O)[C@H]1CCCN1C(=O)[C@H](Cc1ccccc1)NC(=O)[C@@H](Cc1c[nH]c2ccccc12)NC(=O)[C@H](C)NC(=O)[C@H](N)CCC(=O)OCc1ccccc1)C(N)=O	–	–	–	< 5.5	7.2
CNC(=O)[C@@H]1CCCN1C(=O)[C@H]1CCCN1C(=O)[C@H](Cc1ccccc1)NC(=O)[C@@H](Cc1c[nH]c2ccccc12)NC(=O)[C@H](C)NC(=O)[C@H](CCCN=C(N)N)NC(=O)OC(C)(C)C	5.1	7.5	–	–	–
CCCCCNC(=O)[C@@H]1CCCN1C(=O)[C@H]1CCCN1C(=O)[C@H](Cc1ccccc1)NC(=O)[C@@H](Cc1c[nH]c2ccccc12)NC(=O)[C@H](C)NC(=O)[C@H](CCCN=C(N)N)NC(=O)OC(C)(C)C	5.8	7.6	–	–	–

Results, then the compound that gave them:

pKB [1]	pKB [2]	pKB [3]	pKB [4]	pKB [5]	SMILES
–	–	–	4.8	7.1	CCCC[C@H](NC(=O)[C@@H]1CCCN1C(=O)[C@H]1CCCN1C(=O)[C@H](Cc1ccccc1)NC(=O)[C@@H](Cc1c[nH]c2ccccc12)NC(=O)[C@H](C)NC(=O)[C@H](CCCCN)NC(=O)OC(C)(C)C)C(N)=O
5.7	5.2	–	–	–	CCCC[C@H](NC(=O)[C@@H]1CCCN1C(=O)[C@H]1CCCN1C(=O)[C@H](Cc1ccccc1)NC(=O)[C@@H](Cc1c[nH]c2ccccc12)NC(=O)[C@H](C)NC(=O)[C@@H](CCCN=C(N)N)NC(=O)OC(C)(C)C)C(N)=O
6	7.1	–	–	–	CCCC[C@H](NC(=O)[C@@H]1CCCN1C(=O)[C@H]1CCCN1C(=O)[C@H](Cc1ccccc1)NC(=O)[C@@H](Cc1c[nH]c2ccccc12)NC(=O)[C@H](C)NC(=O)[C@@H](CCC(=O)OCc1ccccc1)NC(=O)OC(C)(C)C)C(N)=O
< 4.5	6.2	–	–	–	CSCC[C@H](NC(=O)[C@@H]1CCCN1C(=O)[C@H]1CCCN1C(=O)[C@H](Cc1ccccc1)NC(=O)[C@@H](Cc1c[nH]c2ccccc12)NC(=O)[C@H](C)NC(=O)[C@H](CCCN=C(N)N)NC(=O)OC(C)(C)C)C(N)=O
6.6	7.4	–	–	–	CCCC[C@H](NC(=O)[C@@H]1CCCN1C(=O)[C@H]1CCCN1C(=O)[C@H](Cc1ccccc1)NC(=O)[C@@H](Cc1c[nH]c2ccccc12)NC(=O)[C@H](C)NC(=O)[C@H](CCC(=O)OCc1ccccc1)NC(=O)OC(C)(C)C)C(N)=O
5.8	8.2	< 4.6	–	–	CCCC[C@H](NC(=O)[C@@H]1CCCN1C(=O)[C@H]1CCCN1C(=O)[C@H](Cc1ccccc1)NC(=O)[C@@H](Cc1c[nH]c2ccccc12)NC(=O)[C@H](C)NC(=O)[C@H](CCCN=C(N)N)NC(=O)OC(C)(C)C)C(N)=O
< 5	6.4	–	–	–	CCCC[C@H](NC(=O)[C@@H]1CCCN1C(=O)[C@H]1CCCN1C(=O)[C@H](Cc1ccccc1)NC(=O)[C@H](Cc1c[nH]c2ccccc12)NC(=O)[C@H](C)NC(=O)[C@H](CCCN=C(N)N)NC(=O)OC(C)(C)C)C(N)=O
–	–	–	< 4.5	6.5	CCCC[C@H](NC(=O)[C@@H]1CCCN1C(=O)[C@H]1CCCN1C(=O)[C@H](Cc1ccccc1)NC(=O)[C@@H](Cc1c[nH]c2ccccc12)NC(=O)[C@H](C)NC(=O)[C@H](CCC(=O)O)NC(=O)OC(C)(C)C)C(N)=O
